Reference: ChEMBL document CHEMBL1157613, “Salicylic acid based small molecule inhibitor for the oncogenic Src homology-2 domain containing protein tyrosine phosphatase-2 (SHP2)” (J Med Chem, 2010)
pIC50: −log10 of the molar value. Active and inactive are the calls of the source. The rule behind the calls is not given here.

Legend:
[1] = target: T1, Tyrosine-protein phosphatase non-receptor type 11 (Mus musculus) (UniProt P35235); assay: Inhibition of SHP2-dependent ERK1/2 activation in EGF-stimulated mouse NIH/3T3 cells assessed as phosphorylated ERK1/2 level at 10 uM treated for 3 hrs before EGF challenge measured after 5 to 15 mins of EGF stimulation by immunoblot analysis; type: cell-based; details: NIH3T3
T1 sequence (whole entry): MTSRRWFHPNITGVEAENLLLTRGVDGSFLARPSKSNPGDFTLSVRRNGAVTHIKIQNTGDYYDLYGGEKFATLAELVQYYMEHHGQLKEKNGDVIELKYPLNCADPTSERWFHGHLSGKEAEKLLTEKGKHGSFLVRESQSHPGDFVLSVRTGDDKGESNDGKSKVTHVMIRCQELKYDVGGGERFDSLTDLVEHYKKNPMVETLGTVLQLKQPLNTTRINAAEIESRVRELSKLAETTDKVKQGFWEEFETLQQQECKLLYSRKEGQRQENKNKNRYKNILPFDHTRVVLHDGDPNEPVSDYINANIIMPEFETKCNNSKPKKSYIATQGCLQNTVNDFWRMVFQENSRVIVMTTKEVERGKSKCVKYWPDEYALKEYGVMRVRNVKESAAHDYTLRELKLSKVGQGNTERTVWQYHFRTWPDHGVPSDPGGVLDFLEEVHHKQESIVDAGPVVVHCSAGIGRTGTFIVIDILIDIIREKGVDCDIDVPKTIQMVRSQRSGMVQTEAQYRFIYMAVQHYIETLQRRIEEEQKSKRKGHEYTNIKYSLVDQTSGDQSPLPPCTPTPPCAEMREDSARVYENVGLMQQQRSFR

[2] = target: Dual specificity protein phosphatase 3 (Homo sapiens, UniProt P51452); assay: Inhibition of VHR expressed in Escherichia coli assessed as inhibition of p-nitrophenyl phosphate hydrolysis at pH 7 by spectrophotometry
Chain of Dual specificity protein phosphatase 3 (P51452 whole entry): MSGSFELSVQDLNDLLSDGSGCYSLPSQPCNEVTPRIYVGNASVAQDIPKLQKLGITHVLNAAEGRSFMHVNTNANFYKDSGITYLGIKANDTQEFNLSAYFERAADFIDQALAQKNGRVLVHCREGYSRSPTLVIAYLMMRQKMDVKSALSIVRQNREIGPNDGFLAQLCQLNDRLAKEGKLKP

[3] = target: T2, Tyrosine-protein phosphatase non-receptor type 1 (Homo sapiens, UniProt P18031); assay: Inhibition of PTP1B expressed in Escherichia coli assessed as inhibition of p-nitrophenyl phosphate hydrolysis at pH 7 by spectrophotometry
T2 sequence (P18031 whole entry): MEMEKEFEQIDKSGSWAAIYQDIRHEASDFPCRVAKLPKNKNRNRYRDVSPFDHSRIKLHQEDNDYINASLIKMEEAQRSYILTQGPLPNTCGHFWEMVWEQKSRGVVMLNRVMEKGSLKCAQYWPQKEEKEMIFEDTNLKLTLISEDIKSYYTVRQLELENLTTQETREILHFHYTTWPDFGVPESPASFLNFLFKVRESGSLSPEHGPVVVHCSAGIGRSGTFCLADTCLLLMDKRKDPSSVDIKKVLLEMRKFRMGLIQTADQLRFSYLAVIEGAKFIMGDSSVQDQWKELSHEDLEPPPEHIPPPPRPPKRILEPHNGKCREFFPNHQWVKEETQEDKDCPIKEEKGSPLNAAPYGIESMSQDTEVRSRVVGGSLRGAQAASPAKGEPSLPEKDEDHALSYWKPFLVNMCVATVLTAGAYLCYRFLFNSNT

[4] = target: Receptor-type tyrosine-protein phosphatase F (Homo sapiens, UniProt P10586); assay: Inhibition of LAR expressed in Escherichia coli assessed as inhibition of p-nitrophenyl phosphate hydrolysis at pH 7 by spectrophotometry
Chain of Receptor-type tyrosine-protein phosphatase F (P10586 whole entry): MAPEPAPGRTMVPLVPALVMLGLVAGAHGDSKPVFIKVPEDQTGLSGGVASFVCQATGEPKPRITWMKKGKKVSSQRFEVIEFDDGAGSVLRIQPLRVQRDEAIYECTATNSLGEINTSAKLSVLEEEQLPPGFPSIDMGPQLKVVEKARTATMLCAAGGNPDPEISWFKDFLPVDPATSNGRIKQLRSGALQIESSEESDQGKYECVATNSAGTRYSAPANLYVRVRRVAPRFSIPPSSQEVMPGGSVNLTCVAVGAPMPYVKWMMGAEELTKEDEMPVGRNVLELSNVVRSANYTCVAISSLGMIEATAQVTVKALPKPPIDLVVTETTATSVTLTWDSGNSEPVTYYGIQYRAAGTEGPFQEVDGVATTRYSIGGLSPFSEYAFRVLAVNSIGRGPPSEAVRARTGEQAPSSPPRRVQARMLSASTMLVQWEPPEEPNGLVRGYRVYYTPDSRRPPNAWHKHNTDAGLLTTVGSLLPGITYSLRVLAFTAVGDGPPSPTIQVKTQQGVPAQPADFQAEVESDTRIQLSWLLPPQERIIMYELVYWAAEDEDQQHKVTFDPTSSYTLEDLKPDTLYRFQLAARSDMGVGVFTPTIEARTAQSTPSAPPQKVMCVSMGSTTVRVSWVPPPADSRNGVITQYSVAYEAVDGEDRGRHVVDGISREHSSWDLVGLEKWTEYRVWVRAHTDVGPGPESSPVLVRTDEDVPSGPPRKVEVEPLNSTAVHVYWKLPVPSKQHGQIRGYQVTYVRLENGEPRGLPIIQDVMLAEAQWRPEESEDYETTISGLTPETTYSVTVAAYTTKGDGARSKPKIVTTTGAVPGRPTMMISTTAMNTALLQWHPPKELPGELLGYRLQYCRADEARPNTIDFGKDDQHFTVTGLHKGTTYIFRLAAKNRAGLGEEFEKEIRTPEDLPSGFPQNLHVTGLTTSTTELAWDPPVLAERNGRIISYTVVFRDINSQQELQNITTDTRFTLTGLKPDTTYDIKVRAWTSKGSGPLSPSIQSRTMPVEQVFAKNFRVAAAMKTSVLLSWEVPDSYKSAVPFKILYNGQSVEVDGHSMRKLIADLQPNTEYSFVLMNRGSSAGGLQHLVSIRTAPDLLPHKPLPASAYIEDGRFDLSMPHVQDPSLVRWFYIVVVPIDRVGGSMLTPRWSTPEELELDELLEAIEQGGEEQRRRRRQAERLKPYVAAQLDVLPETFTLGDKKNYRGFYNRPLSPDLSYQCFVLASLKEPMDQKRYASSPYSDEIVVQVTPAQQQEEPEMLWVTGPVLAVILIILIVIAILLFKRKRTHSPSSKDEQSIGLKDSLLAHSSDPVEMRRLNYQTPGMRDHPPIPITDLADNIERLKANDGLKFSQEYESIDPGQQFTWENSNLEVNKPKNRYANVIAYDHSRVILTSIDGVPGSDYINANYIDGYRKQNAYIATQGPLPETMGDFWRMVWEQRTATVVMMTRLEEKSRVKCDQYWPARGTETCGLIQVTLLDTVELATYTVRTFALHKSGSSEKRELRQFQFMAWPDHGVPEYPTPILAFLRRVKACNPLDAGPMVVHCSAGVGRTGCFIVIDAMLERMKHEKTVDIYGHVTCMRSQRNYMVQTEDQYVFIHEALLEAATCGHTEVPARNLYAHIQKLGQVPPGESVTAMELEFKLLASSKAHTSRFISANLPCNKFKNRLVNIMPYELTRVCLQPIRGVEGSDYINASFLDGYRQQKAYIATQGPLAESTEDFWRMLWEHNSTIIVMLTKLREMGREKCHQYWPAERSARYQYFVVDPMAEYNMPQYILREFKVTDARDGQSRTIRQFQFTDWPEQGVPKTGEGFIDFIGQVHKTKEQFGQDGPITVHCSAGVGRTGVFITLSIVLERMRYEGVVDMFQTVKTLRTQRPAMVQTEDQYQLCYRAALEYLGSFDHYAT

[5] = target: T3, Low molecular weight phosphotyrosine protein phosphatase (Homo sapiens, UniProt P24666); assay: Inhibition of LMWPTP expressed in Escherichia coli assessed as inhibition of p-nitrophenyl phosphate hydrolysis at pH 7 by spectrophotometry
T3 sequence (P24666 whole entry): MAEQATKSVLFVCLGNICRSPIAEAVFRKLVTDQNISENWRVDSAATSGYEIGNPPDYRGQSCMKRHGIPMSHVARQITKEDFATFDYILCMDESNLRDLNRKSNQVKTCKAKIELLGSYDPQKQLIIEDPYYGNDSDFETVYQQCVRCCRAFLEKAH

Mus musculus [6] = species: Mus musculus; assay: Antiproliferative activity against GM-CSF-stimulated C57/BL6 mouse low density BM-MNC assessed as inhibition of hyperproliferation at 10 uM after 16 hrs by [3H]thymidine incorporation assay; details: C57Bl/6
[7] = target: Tyrosine-protein phosphatase non-receptor type 13 (Homo sapiens, UniProt Q12923); assay: Inhibition of FAP1 expressed in Escherichia coli assessed as inhibition of p-nitrophenyl phosphate hydrolysis at pH 7 by spectrophotometry
Chain of Tyrosine-protein phosphatase non-receptor type 13 (Q12923 whole entry): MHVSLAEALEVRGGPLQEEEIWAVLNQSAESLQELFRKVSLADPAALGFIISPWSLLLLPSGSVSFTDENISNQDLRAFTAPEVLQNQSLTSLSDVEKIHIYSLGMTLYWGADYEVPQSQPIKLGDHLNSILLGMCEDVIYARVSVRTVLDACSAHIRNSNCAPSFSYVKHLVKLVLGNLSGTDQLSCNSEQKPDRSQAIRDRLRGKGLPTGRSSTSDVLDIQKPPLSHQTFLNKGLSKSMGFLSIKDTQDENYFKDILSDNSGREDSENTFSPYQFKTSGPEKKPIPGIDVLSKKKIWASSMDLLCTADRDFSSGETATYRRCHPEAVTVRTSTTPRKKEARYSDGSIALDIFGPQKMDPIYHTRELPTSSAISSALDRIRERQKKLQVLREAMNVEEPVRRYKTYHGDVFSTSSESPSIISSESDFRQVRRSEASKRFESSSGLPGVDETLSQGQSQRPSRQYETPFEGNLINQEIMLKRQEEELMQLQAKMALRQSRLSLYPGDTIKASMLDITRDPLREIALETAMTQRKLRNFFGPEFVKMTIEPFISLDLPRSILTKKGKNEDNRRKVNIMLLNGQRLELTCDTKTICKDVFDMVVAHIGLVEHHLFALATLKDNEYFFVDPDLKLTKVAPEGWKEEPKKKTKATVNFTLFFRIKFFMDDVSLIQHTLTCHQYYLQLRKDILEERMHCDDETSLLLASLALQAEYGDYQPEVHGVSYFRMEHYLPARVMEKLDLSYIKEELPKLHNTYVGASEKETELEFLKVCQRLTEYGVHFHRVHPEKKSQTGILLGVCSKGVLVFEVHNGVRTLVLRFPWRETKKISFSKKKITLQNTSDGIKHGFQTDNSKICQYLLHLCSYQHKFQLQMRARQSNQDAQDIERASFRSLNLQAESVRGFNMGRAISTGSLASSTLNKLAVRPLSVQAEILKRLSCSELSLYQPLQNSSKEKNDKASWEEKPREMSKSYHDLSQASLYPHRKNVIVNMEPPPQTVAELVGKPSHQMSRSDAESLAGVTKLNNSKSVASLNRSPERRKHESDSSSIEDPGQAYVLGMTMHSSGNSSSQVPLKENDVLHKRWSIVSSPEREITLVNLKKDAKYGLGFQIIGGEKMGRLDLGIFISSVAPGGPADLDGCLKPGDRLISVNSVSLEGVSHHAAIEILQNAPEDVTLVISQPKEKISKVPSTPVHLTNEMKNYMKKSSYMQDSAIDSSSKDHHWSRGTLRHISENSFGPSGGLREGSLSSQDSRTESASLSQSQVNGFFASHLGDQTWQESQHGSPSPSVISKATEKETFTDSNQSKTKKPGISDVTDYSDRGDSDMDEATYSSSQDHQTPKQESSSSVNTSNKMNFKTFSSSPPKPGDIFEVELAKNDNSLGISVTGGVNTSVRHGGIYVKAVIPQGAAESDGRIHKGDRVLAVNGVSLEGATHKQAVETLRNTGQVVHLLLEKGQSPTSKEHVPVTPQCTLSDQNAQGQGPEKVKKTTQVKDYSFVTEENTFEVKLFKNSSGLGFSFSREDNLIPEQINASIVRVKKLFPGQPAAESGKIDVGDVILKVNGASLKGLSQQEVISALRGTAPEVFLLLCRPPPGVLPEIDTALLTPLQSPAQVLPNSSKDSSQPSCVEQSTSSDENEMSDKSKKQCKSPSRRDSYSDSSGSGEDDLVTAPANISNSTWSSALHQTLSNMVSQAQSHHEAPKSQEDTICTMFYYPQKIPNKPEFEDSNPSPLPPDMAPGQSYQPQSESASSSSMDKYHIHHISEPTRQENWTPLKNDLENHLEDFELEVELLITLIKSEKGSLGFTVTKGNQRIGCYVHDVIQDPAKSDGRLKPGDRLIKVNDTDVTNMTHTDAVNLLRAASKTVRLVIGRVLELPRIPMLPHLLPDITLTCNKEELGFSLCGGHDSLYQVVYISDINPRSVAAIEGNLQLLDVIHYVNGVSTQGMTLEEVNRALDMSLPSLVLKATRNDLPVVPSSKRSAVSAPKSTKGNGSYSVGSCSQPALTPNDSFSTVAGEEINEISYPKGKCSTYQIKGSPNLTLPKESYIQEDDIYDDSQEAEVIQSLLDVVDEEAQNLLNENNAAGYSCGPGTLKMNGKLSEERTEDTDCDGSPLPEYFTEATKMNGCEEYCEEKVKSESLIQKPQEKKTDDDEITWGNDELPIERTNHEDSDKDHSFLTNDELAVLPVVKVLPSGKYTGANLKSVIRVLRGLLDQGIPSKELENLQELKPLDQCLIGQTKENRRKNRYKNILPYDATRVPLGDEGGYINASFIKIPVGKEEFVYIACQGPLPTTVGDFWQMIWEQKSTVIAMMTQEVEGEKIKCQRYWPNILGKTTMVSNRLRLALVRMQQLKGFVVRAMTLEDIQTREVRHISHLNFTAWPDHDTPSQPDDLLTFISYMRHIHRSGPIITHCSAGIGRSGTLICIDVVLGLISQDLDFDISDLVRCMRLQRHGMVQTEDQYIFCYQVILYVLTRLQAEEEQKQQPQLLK

[8] = target: T1, Tyrosine-protein phosphatase non-receptor type 11 (Mus musculus); assay: Inhibition of SHP2-dependent ERK1/2 activation in EGF-stimulated mouse NIH/3T3 cells assessed as phosphorylated ERK1/2 level at 10 uM treated for 3 hrs before EGF challenge measured after 60 mins of EGF stimulation by immunoblot analysis; type: cell-based; details: NIH3T3
Mus musculus [9] = species: Mus musculus; assay: Antiproliferative activity against GM-CSF-stimulated C57/BL6 mouse low density BM-MNC expressing SHP2 E76K mutant assessed as inhibition of hyperproliferation at 10 uM after 16 hrs by [3H]thymidine incorporation assay; type: functional; details: C57Bl/6
Method in brief: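 Marrow low-density mononuclear cells from C57Bl/6 mice (Ficoll), prestimulated 24 h with SCF, G-CSF, Tpo (100 ng/mL), retrovirally transduced 48 h with wild-type SHP2, D61Y or E76K, EGFP-sorted. Starved 4 h in 0.2% BSA; 5 × 10^4 cells cultured 16 h in GM-CSF 0-1 ng/mL ± 10 μM compound, then pulsed with 1.0 μCi [3H]thymidine for 6-8 h; counts per minute; n = 3.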

[10] = target: T4, Dual specificity protein phosphatase CDC14A (Homo sapiens, UniProt Q9UNH5); assay: Inhibition of Cdc14A expressed in Escherichia coli assessed as inhibition of p-nitrophenyl phosphate hydrolysis at pH 7 by spectrophotometry
T4 sequence (Q9UNH5 whole entry): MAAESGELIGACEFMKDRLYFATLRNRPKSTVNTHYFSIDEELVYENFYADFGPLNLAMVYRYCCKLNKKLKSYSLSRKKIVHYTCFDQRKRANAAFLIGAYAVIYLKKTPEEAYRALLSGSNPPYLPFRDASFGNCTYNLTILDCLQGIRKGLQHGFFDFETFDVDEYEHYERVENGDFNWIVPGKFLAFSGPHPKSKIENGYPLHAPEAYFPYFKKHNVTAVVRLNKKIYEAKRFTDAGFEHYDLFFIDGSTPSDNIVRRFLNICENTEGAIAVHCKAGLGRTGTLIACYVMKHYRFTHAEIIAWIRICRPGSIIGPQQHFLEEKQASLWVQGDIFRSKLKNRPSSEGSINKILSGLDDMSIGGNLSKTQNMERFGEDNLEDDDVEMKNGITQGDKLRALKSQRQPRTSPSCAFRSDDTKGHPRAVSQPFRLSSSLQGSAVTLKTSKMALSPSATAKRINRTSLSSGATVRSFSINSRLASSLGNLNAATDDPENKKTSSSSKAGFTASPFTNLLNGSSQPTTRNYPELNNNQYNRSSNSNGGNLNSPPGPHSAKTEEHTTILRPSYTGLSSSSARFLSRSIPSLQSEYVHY

For Cn1c(-c2ccccc2)c(-c2cn(CCC(=O)Nc3ccc(-c4ccccc4)cc3)nn2)c2cc(C(=O)O)c(O)cc21, the inhibition [1] was “inactive”, the pIC50 [2] was < 4.30 and the pIC50 [3] was 4.84. For the same compound, the pIC50 [4] was < 4.30, the pIC50 [5] was 4.51 and the Activity (Mus musculus [6]) was “Active”. For the same compound, the pIC50 [7] was 4.69, the inhibition [8] was “Active” and the Activity (Mus musculus [9]) was “Active”. For the same compound, the pIC50 [10] was < 4.30.
